For series [1], the system named is Mus musculus. Kind of series: Anticonvulsant activity in ip dosed C57B/6 mouse assessed as protection against maximal electroshock-induced seizures administered before 30 mins of MES induction. As to conditions: C57B/6, ip, 0.5 h. Type of series: functional. In outline: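 Compound in polyethyleneglycol-400 given ip to C57B/6 mice (18–25 g, 10 per group) over a dose range. 30 min post-dose, 60-Hz alternating current, 50 mA, applied via corneal electrodes for 0.2 s. Protection scored as abolition of hind-leg tonic maximal extension; doses spanning 10–90% protection used to derive ED50.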
Background: Protection in the maximal electroshock model is a classic sign of anticonvulsant action.

Series [2] deals with Mus musculus. The series is described as follows: Anticonvulsant activity in ip dosed C57B/6 mouse assessed as protection against 3 mercaptopropionic acid-induced seizures administered before 30 mins of 3 mercaptopropionic acid induction measured after 1 hr. Format: functional. As to conditions: C57B/6, ip. The method, boiled down:
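C57B/6 mice (18–25 g), groups of 10, given test compound ip in polyethyleneglycol-400 across a dose range; 30 min later 3-MP 40 mg/kg in saline injected sc. Endpoint: prevention of tonic convulsions; ED50 calculated as dose protecting 50% of animals.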

For series [3], the system named is Mus musculus. Kind of series: Anticonvulsant activity in ip dosed C57B/6 mouse assessed as protection against strychnine-induced seizures administered before 30 mins of strychnine induction measured for 30 mins. Type of series: functional, organism-based. The method, boiled down:
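C57B/6 mice (18–25 g, groups of 10) received compound ip in polyethyleneglycol-400; 30 min later strychnine chlorhydrate in saline (1.2 mg/mL, 1 mL/kg) given sc, a dose convulsing all naïve animals. Mice observed individually for 30 min.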

Series [4] relates to Mus musculus. The series is described as follows: Anticonvulsant activity in ip dosed C57B/6 mouse assessed as protection against pentylenetetrazole-induced seizures administered before 30 mins of pentylenetetrazole induction. Format: functional. As to conditions: C57B/6, ip, 0.5 h. The method, boiled down: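 Pentylenetetrazole 85 mg/kg sc, a dose convulsing 100% of naïve animals, given 30 min after ip compound (PEG-400 vehicle, several doses) to C57B/6 mice, 18–25 g, groups of 10. ED50 calculated as dose preventing tonic convulsions in 50% of animals.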

Series [5] deals with Mus musculus. Kind of series: Anticonvulsant activity in ip dosed C57B/6 mouse assessed as protection against thiosemicarbazide-induced seizures administered before 30 mins of thiosemicarbazide induction measured after 1 hr. Type of series: functional. The settings on record: C57B/6, ip. The method, boiled down:
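Thiosemicarbazide 50 mg/kg ip, a dose convulsing 100% of animals, given 30 min after ip test compound (PEG-400, various doses) to C57B/6 mice (18–25 g, n=10/group). Tonic convulsions scored; ED50 calculated as dose preventing them in 50% of treated animals.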

For series [6], the system named is Mus musculus. Kind of series: Anticonvulsant activity in ip dosed C57B/6 mouse assessed as protection against isoniazid-induced seizures administered before 30 mins of isoniazid induction measured for 1 hr. As to conditions: C57B/6, ip. Type of series: functional. The method, boiled down: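 Mice (C57B/6, 18–25 g; n=10 per group) dosed ip with compound in PEG-400 at several doses, then challenged 30 min later with isoniazid 250 mg/kg ip, a dose convulsing all naïve animals. Housed singly and watched 1 h for tonic convulsions; ED50 = dose preventing them in 50% of animals.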

Series [7] is filed under the species Mus musculus. The series is described as follows: Protective index, ratio of TD50 for neurotoxicity in C57B/6 mouse to ED50 for anticonvulsant activity in C57B/6 mouse. Type of series: functional. The method, boiled down:
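PI computed as TD50 (rotarod neurotoxicity) divided by ED50 (MES test), both in ip-dosed C57B/6 mice, compounds in PEG-400, tested 30 min post-dose.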

Series [8] is described as follows: Neurotoxicity in C57B/6 mouse assessed as inability to maintain equilibrium on 1-in diameter rod for 1 min after 30 mins by rotarod test. Type of series: toxicity, organism-based. The settings on record: in vivo. The method, boiled down:
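Rotarod neurotoxicity: C57B/6 mice (18–25 g, groups of 10) dosed ip with compound in polyethyleneglycol-400 over a dose range; 30 min later placed on 1-in. knurled rod rotating at 6 rpm for 1 min. Toxicity = failure to keep equilibrium in each of three trials; doses spanning 10–90% used for TD50.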
On the technique in general: In the rotarod test animals must keep their balance on a rotating rod.

The values that follow come from ChEMBL document CHEMBL1138577, “Design, synthesis of 8-alkoxy-5,6-dihydro-[1,2,4]triazino[4,3-a]quinolin-1-ones with anticonvulsant activity” (Eur J Med Chem, 2009).

Calls of active or inactive are those of the source. No cut-off for these calls is given here.

As a reminder, the ED50 is the dose that gives a 50% effect, or the effect in half of the subjects. Regarding `CCOc1ccc2c(c1)CCc1nncc(=O)n1-2`, in series [1], the ED50 is 39.4 mg/kg.
Take `O=c1cnnc2n1-c1ccc(OCc3cccc(Cl)c3)cc1CC2`: the ED50 in series [1] came to 22.8 mg/kg; in series [2], 11.8 mg/kg; in series [4] it was 11.3 mg/kg; in series [5], 15.8 mg/kg; in series [6], 19.7 mg/kg. In addition, in series [3], the ED50 entry was “inactive”.
Regarding `CCCCOc1ccc2c(c1)CCc1nncc(=O)n1-2`, the ED50 in series [1] amounted to 22.7 mg/kg.
Still for that read-out and setting: next, `O=C1CCc2cc(OCc3ccccc3)ccc2N1`: 29.6 mg/kg; `Cc1nnc2n(c1=O)-c1ccc(OCc3ccccc3)cc1CC2`: over 100 mg/kg.
Same read-out and setting: the figure for `O=c1cnnc2n1-c1ccc(OCc3ccc(Cl)cc3Cl)cc1CC2` is 26.4 mg/kg; for `O=c1cnnc2n1-c1ccc(OCc3ccc(Br)cc3)cc1CC2` it is 64.2 mg/kg.
Same read-out and setting: the figure for `COc1ccc(COc2ccc3c(c2)CCc2nncc(=O)n2-3)cc1` is 56.8 mg/kg; for `COc1ccc(COc2ccc3c(c2)CCc2nncc(=O)n2-3)cc1OC` it is 45.6 mg/kg.
By TD50 is commonly meant the dose at which the toxic effect under study appears in half of the subjects. `O=c1cnnc2n1-c1ccc(OCc3ccccc3Br)cc1CC2`: the ED50 in series [1] stood at 16.4 mg/kg. The PI in series [7] was 8. For the same compound, the TD50 at 30 min in series [8] came to 132 mg/kg.
Take `Cc1ccc(COc2ccc3c(c2)CCc2nncc(=O)n2-3)cc1`: in series [1], the median effective dose (ED50) came out at 27.4 mg/kg.
`CCCCCCCCCCCCOc1ccc2c(c1)CCc1nncc(=O)n1-2`: the median effective dose (ED50) in series [1] was determined as 54.8 mg/kg.
Still for that read-out and setting: next, `CCCCCOc1ccc2c(c1)CCc1nncc(=O)n1-2`: 21.9 mg/kg.
In the case of `O=c1cnnc2n1-c1ccc(OCc3ccccc3Cl)cc1CC2`, in series [1], the median effective dose (ED50) stood at 13.7 mg/kg. Further, the PI in series [7] worked out at 7.7. Also, the TD50 at 30 min in series [8] is 106 mg/kg.
With `O=c1cnnc2n1-c1ccc(OCc3cccc(F)c3)cc1CC2`, the 50% effective dose (ED50) in series [1] was found to be 31.7 mg/kg.
With `c1ccc(COc2ccc3c(c2)CCc2nncn2-3)cc1`, the 50% effective dose (ED50) in series [4] is 24 mg/kg.
Turning to `CCCCCCOc1ccc2c(c1)CCc1nnc(C)c(=O)n1-2`, in series [1], the 50% effective dose (ED50) is over 100 mg/kg.
In the case of `NC(=O)N1c2ccccc2C=Cc2ccccc21` [CARBAMAZEPINE], the PI in series [7] is 6.4. Further, the ED50 result in series [3] was “inactive”.
In the case of `O=c1cnnc2n1-c1ccc(OCc3ccccc3)cc1CC2`, the ED50 in series [1] came out at 22.8 mg/kg.
Regarding `CCCCCCOc1ccc2c(c1)CCc1nncc(=O)n1-2`, the ED50 in series [1] is 19.7 mg/kg. Further, the PI in series [7] turned out to be 4.2. In addition, the TD50 at 30 min in series [8] worked out at 82.2 mg/kg.
Regarding `CCCCCCCOc1ccc2c(c1)CCc1nncc(=O)n1-2`, the ED50 in series [1] was found to be 11.4 mg/kg. Further, the PI in series [7] is recorded as 10. Further, the TD50 at 30 min in series [8] amounted to 114 mg/kg.
As to `O=c1cnnc2n1-c1ccc(OCc3ccc(Cl)cc3)cc1CC2`, the ED50 in series [1] is 32.9 mg/kg.
For the compound `O=c1cnnc2n1-c1ccc(OCc3c(Cl)cccc3Cl)cc1CC2`, the ED50 in series [1] was found to be 20.5 mg/kg.
`CCCOc1ccc2c(c1)CCc1nncc(=O)n1-2`: in series [1], the ED50 is 32.9 mg/kg.
With `CCCCCCCCOc1ccc2c(c1)CCc1nncc(=O)n1-2`, the median effective dose (ED50) in series [1] worked out at 12.7 mg/kg. In addition, the PI in series [7] amounted to 7.76. In series [8], the TD50 at 30 min is 98.6 mg/kg.
Regarding `O=c1cnnc2n1-c1ccc(OCc3ccccc3F)cc1CC2`, the ED50 in series [1] worked out at 23.7 mg/kg.
The same measure, in the same setting: the figure for `O=c1cnnc2n1-c1ccc(OCc3ccc(F)cc3)cc1CC2` is 38 mg/kg.
